# In PubChem BioAssay AID2247 (Johns Hopkins Ion Channel Center, 2010):
# Screen size: about 300,000 compounds; about 1,200 (0.4%) were called active.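 Rule for the calls: active = B-score over 3 SD under the library average, no early fluorescence shift, positive overall ratio signal; inactive = the rest.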 Only a selection was taken, and actives are over-represented in it overall.
# Target: Short transient receptor potential channel 4 (Mus musculus) (UniProt Q9QUQ5)
# Assay: blockers of DAMGO-evoked TRPC4 calcium flux – Fluo4 calcium, HEK293 TRPC4beta/mu-opioid cells, primary screen (AID 2247)
# Settings: at 10 µM; active compounds read low
# In short: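 Test system – stable TRPC4beta/mu-opioid receptor HEK293 cells · Probe or stimulus – DAMGO, a submaximal dose followed by a maximal one · Dosing – one concentration per compound · Signal – Fluo4 calcium fluorescence by kinetic imaging, 5 s 1 Hz baseline · Evaluation – per-well B score of integrated baseline-normalized Fluo4 ratio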
# Short transient receptor potential channel 4 (Mus musculus), sequence (Q9QUQ5 whole entry, looked up): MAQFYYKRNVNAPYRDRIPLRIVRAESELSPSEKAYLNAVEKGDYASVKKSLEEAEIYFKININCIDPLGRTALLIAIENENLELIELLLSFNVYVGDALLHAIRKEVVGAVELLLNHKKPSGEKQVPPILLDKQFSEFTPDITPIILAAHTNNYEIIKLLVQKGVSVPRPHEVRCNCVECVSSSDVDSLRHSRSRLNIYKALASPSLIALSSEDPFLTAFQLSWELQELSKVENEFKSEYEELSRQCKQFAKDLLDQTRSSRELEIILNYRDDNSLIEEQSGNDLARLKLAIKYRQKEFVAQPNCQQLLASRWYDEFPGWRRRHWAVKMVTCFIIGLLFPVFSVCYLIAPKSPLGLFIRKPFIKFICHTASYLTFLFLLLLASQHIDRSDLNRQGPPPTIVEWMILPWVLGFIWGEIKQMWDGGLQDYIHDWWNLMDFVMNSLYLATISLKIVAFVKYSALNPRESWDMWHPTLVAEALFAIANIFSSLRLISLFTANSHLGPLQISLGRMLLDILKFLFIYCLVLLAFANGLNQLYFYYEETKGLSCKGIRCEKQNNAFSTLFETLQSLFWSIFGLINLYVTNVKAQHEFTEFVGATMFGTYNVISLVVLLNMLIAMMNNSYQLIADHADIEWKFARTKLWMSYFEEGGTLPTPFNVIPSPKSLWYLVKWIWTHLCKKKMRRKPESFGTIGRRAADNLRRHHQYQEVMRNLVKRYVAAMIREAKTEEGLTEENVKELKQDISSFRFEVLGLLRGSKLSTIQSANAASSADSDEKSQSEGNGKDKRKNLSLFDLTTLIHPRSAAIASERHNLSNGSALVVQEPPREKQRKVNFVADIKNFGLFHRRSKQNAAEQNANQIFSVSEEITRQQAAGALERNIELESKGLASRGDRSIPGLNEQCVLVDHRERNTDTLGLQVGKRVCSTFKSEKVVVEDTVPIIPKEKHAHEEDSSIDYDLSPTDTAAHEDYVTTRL
row,SMILES,B-score
1,CC(C)c1ccc(S(=O)(=O)N2CCN(C(=O)CN3C(=O)NC(C)(c4ccccc4)C3=O)CC2)cc1 (stereo unspecified),inactive
2,CCC1CCCCN1S(=O)(=O)Cc1ccccc1Cl (stereo unspecified),inactive
3,O=C(O)c1ccccc1C(=O)Nc1ccccc1[N+](=O)[O-],inactive
4,COc1ccc(NC(=O)CN(C)C(=O)c2cc(-c3ccc(C)o3)nc3ccccc23)cc1,inactive
5,Cc1ccc(Nc2ccc(C(N)=O)cc2[N+](=O)[O-])cc1,inactive
6,Cc1onc(-c2c(F)cccc2Cl)c1C(=O)N(C)CC(=O)Nc1cccc(F)c1,-7 (active)
7,COc1ccc(-n2cc(CNC3CCOCC3)c(-c3cccc(F)c3)n2)cc1,inactive
8,O=C(CN(Cc1ccc(Br)cc1)S(=O)(=O)c1ccccc1)NCc1ccncc1,inactive
9,COc1cccc(N(CC(=O)NCc2ccccc2)C(=O)CCC(=O)Nc2nccs2)c1,inactive
10,Cc1onc(-c2c(Cl)cccc2Cl)c1C(=O)c1c[nH]c(C(=O)NC2CC2)c1,inactive
11,O=[N+]([O-])c1cccc(Nc2c3ccccc3nc3ccccc23)c1,-7 (active)
12,COc1ccccc1NC(=S)NC(=O)C(C)C,inactive
13,COc1cccc(CNc2ncc(-c3ccccc3)n2C)c1,inactive
14,CCOC(=O)c1cc(C#N)c(N2CCCCC2)nc1-c1ccccc1,-8 (active)
15,NC1=NC[C@@H](Cc2ccc(O)cc2)N1CC1CCCCC1,inactive
16,CCOc1ccc(CCNC(=O)CN2C(=O)NC3(CCc4ccccc43)C2=O)cc1OCC (stereo unspecified),inactive
17,O=C(CN1CCOc2ccccc21)N1CCC(Cc2ccccc2)CC1,inactive
18,CN(CC(=O)Nc1cccc(F)c1)C(=O)C1=COCCO1,inactive
19,COc1ccc(C(=O)NC2CC(C)(C)Cc3c2cnn3-c2ccccc2)c(OC)c1 (stereo unspecified),inactive
20,CCCCCCCCCCOC(=O)Cn1c(COc2ccc(C)cc2)[n+](C)c2ccccc21,inactive
21,Cc1cccc2cc(CN(Cc3nnnn3Cc3ccccc3)C3CCCC3)c(=O)[nH]c12,-7 (active)

row,SMILES,B-score
1,COc1ccc(C(=O)C2CCCN(Cc3ccc4nonc4c3)C2)c(C)c1 (stereo unspecified),inactive
2,COc1ccccc1CC(=O)Nc1ccc(F)cc1F,inactive
3,CN(C)c1cc(N)c2ccccc2n1 (tested in a mixture with another compound),-5 (active)
4,CN(C)c1ccc(NC(=O)CN2C3CCCC2CC(NC(=O)c2ccccc2)C3)cc1 (stereo unspecified),-9 (active)
5,COc1ccc(N2C(=O)C3C(C2=O)C(C(=O)c2ccccc2)N2CCCC32)cc1 (stereo unspecified),inactive
6,O=C(CSc1ncnc2c1oc1ccccc12)NC1CCCC1,inactive
7,COc1ccc2[nH]c(=O)c(CN(Cc3cccnc3)S(=O)(=O)c3ccccc3F)cc2c1,inactive
8,O/N=C(\C[n+]1ccccc1)c1ccc(Br)cc1,inactive
9,O=C(c1cc2cc(F)ccc2[nH]1)N1CCN(c2ccc(F)cc2)CC1,inactive
10,Cc1cc(NC(=O)CN2C(=O)NC(C)(CCc3ccccc3)C2=O)no1 (stereo unspecified),inactive
11,O=S(=O)(/C=C/c1ccccc1)N1CCNCC1,inactive
12,Cc1c(CCOC(=O)CC23CC4CC(CC(C)(C4)C2)C3)sc[n+]1Cc1ccc([N+](=O)[O-])cc1,inactive
13,Nc1cc(N)nc(SCc2cccc(F)c2)n1,inactive
14,Cc1ccc(NC(=O)CSc2nc(=O)n(CCN(C)C)c3c2CCCC3)c(C)c1,inactive
15,Cc1ccc(-n2c(C)cc(/C=N\NC(=O)CC(=O)NC(C)C)c2C)cc1,inactive
16,COc1ccc(CN2CCCC(CNC(=O)c3ccc(F)cc3)C2)cc1OC (stereo unspecified),-6 (active)
17,Cc1cc(C(C)(C)C)n2nc(C)c(-c3ccccc3)c2n1,inactive
18,O=C(NC1CC1)C1CCCN(C(=O)NC2CCCCC2)C1 (stereo unspecified),inactive
19,Cn1c(=O)c2c(nc(OCc3cccnc3)n2Cc2ccccc2)n(C)c1=O,inactive
20,CN1OC(COC(=O)c2ccc(Cl)cc2)CC1c1ccccc1 (stereo unspecified),inactive
